Results: ChEMBL document CHEMBL1155814, “Structure-activity correlations for beta-phenethylamines at human trace amine receptor 1” (Bioorg Med Chem, 2008)
The source made the active and inactive calls.

Assays:
Type in all cases: functional, cell-based
[1] = biological target: T1, Trace amine-associated receptor 1 (Homo sapiens) (UniProt Q96RJ0); experiment: Agonist activity at human trace amine associated receptor 1 expressed in RD-HGA16 CHO-K1 cells coexpressed with Galpha16 protein assessed as internal calcium mobilization by calcium 3 assay relative to 2-phenylethanamine
T1 sequence (whole entry): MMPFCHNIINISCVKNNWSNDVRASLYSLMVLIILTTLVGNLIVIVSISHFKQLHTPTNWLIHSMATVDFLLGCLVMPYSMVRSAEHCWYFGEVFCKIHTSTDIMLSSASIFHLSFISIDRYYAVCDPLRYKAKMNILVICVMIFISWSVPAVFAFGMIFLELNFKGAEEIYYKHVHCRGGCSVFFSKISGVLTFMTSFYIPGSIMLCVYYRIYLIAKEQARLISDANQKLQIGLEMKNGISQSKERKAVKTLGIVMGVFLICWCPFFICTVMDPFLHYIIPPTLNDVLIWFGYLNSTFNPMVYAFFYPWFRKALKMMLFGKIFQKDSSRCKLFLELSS
In short: (§1)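 Unmodified human TAAR1 stably expressed in CHO cells carrying Galpha16 (RD-HGA16). Cells seeded at 30,000/well in HAM's F-12 with 10% FBS, 400 ug/mL hygromycin and 400 µg/mL geneticin, overnight at 37 °C, 5% CO2. Loaded 1 h at 37 °C with Calcium 3 dye at 1/3 kit strength. Fluorescence read from the bottom at 485/525 nm, 515 cutoff. Basal signal recorded 13 sec before compound addition. Compounds tested at 7–8 concentrations in duplicate. A six-point β-PEA curve was run on each plate.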

[2] = biological target: T2, Trace amine-associated receptor 1 (Homo sapiens, UniProt Q96RJ0); experiment: (§2) Agonist activity at human trace amine associated receptor 1 expressed in RD-HGA16 CHO-K1 cells coexpressed with Galpha16 protein assessed as internal calcium mobilization by calcium 3 assay
T2 sequence (Q96RJ0 whole entry): T1 sequence (whole entry)
In short: as §1, with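 “strength.” for “strength. Fluorescence read from the bottom at 485/525 nm, 515 cutoff.”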

[3] = biological target: T1, Trace amine-associated receptor 1 (Homo sapiens); experiment: as §2
In short: as §1, with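 “strength.” for “strength. Fluorescence read from the bottom at 485/525 nm, 515 cutoff.”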

[4] = biological target: T2, Trace amine-associated receptor 1; experiment: Agonist activity at human trace amine associated receptor 1 expressed in AV12-664 cells coexpressed with rat GalphaS protein assessed as cAMP accumulation
[5] = biological target: T1, Trace amine-associated receptor 1 (Homo sapiens); experiment: Agonist activity at human trace amine associated receptor 1 expressed in AV12-664 cells coexpressed with rat […] protein assessed as cAMP accumulation relative to 2-phenylethanamine

| SMILES | Emax [1] [%] | EC50 [2] [µM] | Activity [3] | EC50 [4] [µM] | Emax [5] [%] |
| --- | --- | --- | --- | --- | --- |
| C[C@H](CN)c1ccccc1 | 104 | 0.129 | – | – | – |
| Cc1ccc(C)c(CCN)c1 | 84 | 0.377 | – | – | – |
| NCCc1cccc(O)c1 | 78 | 1.74 | – | – | – |
| CCc1ccc(CCN)cc1 | 86 | 9.1 | – | – | – |
| CNCCc1ccc(Br)cc1 | 60 | 6.54 | – | – | – |
| CC(C)(CN)c1ccccc1 | 70 | 7.88 | – | – | – |
| NCCc1ccc(Cl)cc1 | 104 | 2.86 | – | – | – |
| NCCc1c(F)cccc1Cl | 94 | 0.312 | – | – | – |
| Cc1cccc(CCN)c1 | 93 | 0.638 | – | – | – |
| NCC1(c2ccccc2)CC1 | 79 | 5.05 | – | – | – |
| NCCc1ccc(Br)cc1 | 98 | 1.54 | – | – | – |
| CNCCc1ccc(F)cc1 | 63 | 1.04 | – | – | – |
| NCCc1ccccc1O | 90 | 0.614 | – | – | – |
| NCCc1ccccc1Cl | 72 | 0.077 | – | – | – |
| CN(C)CCc1ccccc1Cl | 79 | 0.687 | – | – | – |
| COc1cc(OC)c(OC)cc1CCN | – | – | inactive | – | – |
| NCCc1cccc(Cl)c1 | 105 | 0.189 | – | – | – |
| CC(C)(N)Cc1ccccc1 [PHENTERMINE] | 68 | 5.47 | – | – | – |
| CNCCc1cccc(F)c1 | 88 | 0.53 | – | – | – |
| CNCCc1ccc(Cl)cc1 | 67 | 7.43 | – | – | – |
| CN(C)CCc1cccc(Cl)c1 | 62 | 5.98 | – | – | – |
| COc1ccc(CCN)cc1 | 106 | 5.98 | – | – | – |
| NCCc1cccc(F)c1 | 93 | 0.15 | – | – | – |

| SMILES | Emax [1] [%] | EC50 [2] [µM] | Activity [3] | EC50 [4] [µM] | Emax [5] [%] |
| --- | --- | --- | --- | --- | --- |
| NCCc1ccc(O)cc1 [TYRAMINE] | 91 | 0.731 | – | – | – |
| NCCc1cccc(Br)c1 | 75 | 0.398 | – | – | – |
| CN(C)CCc1ccccc1 | – | 100 | – | 1.49 | 97.1 |
| C[C@@H](CN)c1ccccc1 | 97 | 0.361 | – | – | – |
| NCCc1ccccc1Br | 89 | 0.057 | – | – | – |
| COc1ccc(OC)c(CCN)c1 | 69 | 2.01 | – | – | – |
| CC(C)(C)c1ccc(CCN)cc1 | – | 5110 | – | – | – |
| Cc1ccc(CCN)cc1 | 96 | 4.38 | – | – | – |
| COc1cc(CCN)c(OC)cc1C | 36 | 6.48 | – | – | – |
| NCCc1ccc(C(F)(F)F)cc1 | 78 | 11.6 | – | – | – |
| CNCCc1cccc(Cl)c1 | 77 | 0.501 | – | – | – |
| CNCCc1ccccc1Br | 93 | 0.205 | – | – | – |
| NCCc1ccccc1I | 109 | 0.103 | – | – | – |
| NCCc1ccc2c(c1)OCO2 | 63 | 5.03 | – | – | – |
| CN(C)CCc1cccc(F)c1 | 78 | 4.32 | – | – | – |
| CN(C)CCc1ccc(Br)cc1 | 40 | 24.4 | – | – | – |
| CN(C)CCc1ccc(F)cc1 | 71 | 19.1 | – | – | – |
| NCCc1ccccc1F | 91 | 0.065 | – | – | – |
| NCC(c1ccccc1)c1ccccc1 | 70 | 3.4 | – | – | – |
| NCCc1ccc(Cl)c(Cl)c1 | 78 | 3.43 | – | – | – |
| CN(C)CCc1cccc(Br)c1 | 88 | 8.3 | – | – | – |
| CNCCc1ccccc1 | 69 | 0.387 | – | 0.25 | 93.4 |
| COc1cccc(CCN)c1 | 73 | 1.44 | – | – | – |

| SMILES | Emax [1] [%] | EC50 [2] [µM] | Activity [3] | EC50 [4] [µM] | Emax [5] [%] |
| --- | --- | --- | --- | --- | --- |
| N[C@@H]1C[C@H]1c1ccccc1 (relative stereo) | 72 | 1.51 | – | – | – |
| COc1cc(CCN)c(OC)cc1Cl | 30 | 3.75 | – | – | – |
| Cc1ccccc1CCN | 97 | 0.355 | – | – | – |
| CN(C)CCc1ccccc1Br | 78 | 3.46 | – | – | – |
| CN(C)CCc1ccc(Cl)cc1 | 43 | 630 | – | – | – |
| NCCc1cccc(Cl)c1Cl | 84 | 1.16 | – | – | – |
| CN(C)CCc1ccccc1F | 75 | 1.29 | – | – | – |
| NCCc1c(F)cc(O)cc1F | 103 | 0.767 | – | – | – |
| C[C@@H](N)Cc1ccccc1 | 64 | – | – | – | – |
| CNCCc1ccccc1Cl | 70 | 0.16 | – | – | – |
| CNCCc1cccc(Br)c1 | 71 | 1.07 | – | – | – |
| NCCc1ccccc1 [PHENETHYLAMINE] | 100 | 0.129 | – | – | – |
| NCCc1ccc(F)cc1 | 81 | 0.74 | – | – | – |
| NCCc1ccc([N+](=O)[O-])cc1 | – | 167 | – | – | – |
| COc1cc(F)c(CCN)c(F)c1 | 90 | 1.4 | – | – | – |
| NCCc1cccc(C(F)(F)F)c1 | 69 | 3.95 | – | – | – |
| CC(C)C(CN)c1ccccc1 (stereo unspecified) | 46 | 9.95 | – | – | – |
| NCCc1c(Cl)cccc1Cl | 94 | 0.051 | – | – | – |
| CCc1cc(OC)c(CCN)cc1OC | 32 | 6.41 | – | – | – |
| COc1cc(CCN)c(OC)cc1Br | 22 | 7.19 | – | – | – |
| CNCCc1ccccc1F | 75 | 0.117 | – | – | – |
| C[C@H](N)Cc1ccccc1 | 74 | – | – | – | – |
| COc1ccccc1CCN | 95 | 0.144 | – | – | – |
